Experimental data reported in ChEMBL document CHEMBL3414455, “Boronic species as promising inhibitors of the Staphylococcus aureus NorA efflux pump: study of 6-substituted pyridine-3-boronic acid derivatives” (Eur J Med Chem, 2015).
Converted amounts (≈) assume the structure as drawn.

Key:
[1] = target: T1, Quinolone resistance protein NorA (Staphylococcus aureus) (UniProt P0A0J7); assay: Inhibition of NorA in fluoroquinolone-resistant Staphylococcus aureus 1199B assessed as minimum modulatory concentration require to potentiate 4 ug/ml ciprofloxacin-induced antibacterial activity
T1 sequence (whole entry): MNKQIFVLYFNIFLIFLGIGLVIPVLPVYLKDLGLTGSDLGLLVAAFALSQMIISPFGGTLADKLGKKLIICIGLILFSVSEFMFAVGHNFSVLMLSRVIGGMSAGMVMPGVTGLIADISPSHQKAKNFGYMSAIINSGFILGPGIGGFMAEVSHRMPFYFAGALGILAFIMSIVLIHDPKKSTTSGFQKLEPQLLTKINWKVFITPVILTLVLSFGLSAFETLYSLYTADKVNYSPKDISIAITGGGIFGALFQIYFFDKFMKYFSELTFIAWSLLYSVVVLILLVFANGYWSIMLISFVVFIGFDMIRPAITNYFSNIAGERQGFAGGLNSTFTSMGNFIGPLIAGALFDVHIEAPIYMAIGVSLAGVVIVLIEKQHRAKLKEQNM

[2] = target: T1, Quinolone resistance protein NorA (Staphylococcus aureus); assay: Inhibition of NorA in fluoroquinolone-resistant Staphylococcus aureus 1199B assessed as minimum modulatory concentration require to potentiate 2 ug/ml ciprofloxacin-induced antibacterial activity
[3] = target: T1, Quinolone resistance protein NorA (Staphylococcus aureus); assay: Inhibition of NorA in fluoroquinolone-resistant Staphylococcus aureus 1199B assessed as minimum modulatory concentration require to potentiate 16 ug/ml norfloxacin-induced antibacterial activity
Staphylococcus aureus [4] = assay: Antibacterial activity against fluoroquinolone-resistant Staphylococcus aureus 1199B overexpressing NorA after 24 hrs by two fold microdilution method; assay type: functional
Staphylococcus aureus [5] = assay: Antibacterial activity against methicillin-susceptible […] Staphylococcus aureus ATCC 25923 after 24 hrs by two fold microdilution method; assay type: functional; settings: ATCC 25923, 24 h
Procedure, shortened: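 Broth microdilution in Mueller-Hinton broth, about 10^6 CFU/mL per well, inoculum from an 18 h culture at 37°C. Compounds were dissolved in DMSO and tested in twofold serial dilutions, top 128 mg/L, or the highest fully soluble level (at least 16 mg/L). MIC is the lowest concentration giving complete growth inhibition after 24 h at 37°C, read at 620 nm and visually, in duplicate.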

[6] = Cytotoxicity against human KB cells assessed as growth inhibition at 10 uM after 72 hrs by MTS assay relative to control; assay type: cell-based; settings: read-out: GI
Procedure, shortened: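 KB cells were grown in D-MEM with 10% FCS at 37°C under 5% CO2. Compounds in DMSO (1% final) were added 24 h after plating, and cells were exposed for 72 h. MTS was then added for 3 h and absorbance read at 490 nm. Inhibition = (1 − OD treated/OD DMSO control) × 100, in triplicate. Docetaxel 0.15 nM served as positive control.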

[7] = Cytotoxicity against human KB cells assessed as growth inhibition at 10^-6 M after 72 hrs by MTS assay relative to control; assay type: cell-based; settings: read-out: GI
[8] = target: T1, Quinolone resistance protein NorA (Staphylococcus aureus); assay: Inhibition of NorA in fluoroquinolone-resistant Staphylococcus aureus 1199B assessed as minimum modulatory concentration require to potentiate 2 ug/ml ciprofloxacin-induced antibacterial activity at MMC relative to control
[9] = target: T1, Quinolone resistance protein NorA (Staphylococcus aureus); assay: Inhibition of NorA in fluoroquinolone-resistant Staphylococcus aureus 1199B assessed as increase in ethidium bromide uptake at 20 ug/ml after 20 mins by fluorimetry relative to control
Procedure, shortened: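 Mid-log cells (overnight culture diluted 20-fold, 3.5 h, 37°C, 130 rpm) resuspended in Mueller-Hinton broth containing 10 mg/L EtBr, 37°C; compound added at 10 min (final 20 mg/L), fluorescence (ex 530/em 600 nm) followed 20 more min; rise over pre-addition baseline; reserpine 5 and 20 µg/mL positive, 1.6% DMSO negative; two or three experiments.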

[10] = target: ATP-dependent translocase ABCB1 (Homo sapiens, UniProt P08183); assay: Inhibition of MDR1 in human NCI-ADR-RES cells assessed as increase in rhodamine-123 uptake at 1 to 100 uM after 1 hr by fluorescence assay; assay type: cell-based
Procedure, shortened: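 NCI/ADR-RES cells (P-gp overexpressing) were seeded at 60,000/well in RPMI. After 24 h they were washed with PBS and given compound (100, 10, 1 µM) plus 12.5 µM rhodamine 123 in FCS-free medium for 1 h at 37°C, 5% CO2. Cells were then washed, lysed in 20 mM Tris pH 7.7 with 0.2% SDS, and fluorescence read at 507/528 nm.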

Staphylococcus aureus [11] = assay: microbe, parasite or virus in culture; settings: 1199B, 24 h

Compound	MMC [1] [µg/mL]	MMC [2]	MMC [3] [µg/mL]	MIC (Staphylococcus aureus [4]) [µg/mL]	MIC (Staphylococcus aureus [5]) [µg/mL]	inhibition at 72 h, 10 µM [6] [%]	inhibition at 72 h, 1 µM [7] [%]	fold change (FC) [8]	inhibition [9] [%]	inhibition (INH) [10]	MIC (Staphylococcus aureus [11]) [µg/mL]
CCCOc1ccc(B(O)O)cn1	4	> 128 µg/mL	> 128	> 128	> 128	0					
OB(O)c1ccc(OCCCCCCCc2ccccc2)nc1	0.5	12.8 µM		> 16	> 16	62					
OB(O)c1ccc(OCCCCCc2ccccc2)nc1	2	14 µM		16 (≈ 56.1 µM)		60	6				
CCCCCCCCCCCCOc1ccc(B(O)O)cn1	> 16	> 16 µg/mL		> 16	> 16	13					
OB(O)c1ccc(OCc2ccccc2)nc1	1	69.8 µM	32	> 128	> 128			4			
CCn1cc(C(=O)O)c(=O)c2cc(F)c(N3CCNCC3)cc21 [NORFLOXACIN]				64 (≈ 200 µM)							
OB(O)c1ccc(Oc2ccccc2)nc1	2	298 µM	128	> 128	> 128	14					
OB(O)c1ccc(OCc2ccc(Cl)cc2)nc1	1	121 µM	16	128 (≈ 486 µM)	≥ 128	33					
OB(O)c1ccc(OCc2ccc(Cl)c(Cl)c2)nc1	0.125	3.35 µM		16 (≈ 53.7 µM)		44	0				
CC1(C)S[C@@H]2[C@H](NC(=O)[C@H](N)c3ccccc3)C(=O)N2[C@H]1C(=O)O [AMPICILLIN]					0.25 (≈ 0.715 µM)						
OB(O)c1ccc(NCc2ccccc2)nc1	32	561 µM		> 128	> 128	0					
Cc1cc(B(O)O)cnc1OCc1ccccc1	4	65.8 µM	8	> 128		15					
OB(O)c1ccc(OCCCCc2ccccc2)nc1	0.25	14.8 µM	8	32 (≈ 118 µM)	64 (≈ 236 µM)	13		4	42	Not Active	
CCCCCCCOc1ccc(B(O)O)cn1	0.5	33.7 µM	8	> 16	> 16	73					
OB(O)c1ccc(OCc2ccc(F)cc2)nc1	2	130 µM	64	> 128	> 128	8					
OB(O)c1cncc(OCc2ccccc2)c1	8	> 128 µg/mL		> 128	> 128	0					
CCCCCCOc1ccc(B(O)O)cn1	2	71.7 µM	16	> 128		46					
CCCCCOc1ccc(B(O)O)cn1	2	306 µM	64	> 128	> 128	16					
OB(O)c1ccc(OCCCc2ccccc2)nc1	0.5	15.6 µM	8	> 128	> 128	83	9	4	43	Not Active	
CCCCOc1ccc(B(O)O)cn1	2	328 µM	64	> 128	> 128	1					
OB(O)c1ccc(OCCCCCCc2ccccc2)nc1	0.5	13.4 µM		> 16	> 16	46					
OB(O)c1ccc(OCCc2ccccc2)nc1	1	65.8 µM	16	> 128	> 128	28					
O=C(O)c1cn(C2CC2)c2cc(N3CCNCC3)c(F)cc2c1=O [CIPROFLOXACIN]				8 (≈ 24.1 µM)							0.5 (≈ 1.51 µM)
OB(O)c1ccc(SCc2ccccc2)nc1	0.5	65.3 µM	16	64 (≈ 261 µM)	64 (≈ 261 µM)	8					
COC(=O)[C@H]1[C@H]2C[C@@H]3c4[nH]c5cc(OC)ccc5c4CCN3C[C@H]2C[C@@H](OC(=O)c2cc(OC)c(OC)c(OC)c2)[C@@H]1OC		6.57 µM									
OB(O)c1ccc(Oc2ccc(Cl)cc2Cl)nc1	1	56.4 µM	32	128 (≈ 451 µM)		1					
OB(O)c1ccc(OCc2ccc3c(c2)OCO3)nc1	64			> 128	> 128	0					
COc1cc(COc2ccc(B(O)O)cn2)cc(OC)c1OC	8			> 128	> 128	3					
